Experimental data published in ChEMBL document CHEMBL3860048 (J Med Chem, 2016).
Activity calls are given as the source filed them. The calls are words filed in the database; no cut-off is given here. Where a SMILES comes first, the peptide text is derived from it. [ ]: non-standard residue; d: D form. Phe(3-F) = N[C@@H](Cc1cccc(F)c1)C(=O)O; Arg(Me) = CNC(=N)NCCC[C@H](N)C(=O)O; Hyp = O=C(O)[C@@H]1C[C@@H](O)CN1; Aib = CC(C)(N)C(=O)O; azaGly = NNC(=O)O

What was measured:
Rattus norvegicus [1] = experiment: Inhibition of testosterone levels in Crl:CD(SD) rat plasma assessed as plasma testosterone level <0.04 ng/ml at 10 pmol/hr, sc administered as continuous dosing through alzet osmotic pump for 1 week by radio-immunoassay; type: functional, organism-based
Procedure, shortened: (§1)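 Peptide dissolved in 50% DMSO at 3, 10, 30 or 100 µM, loaded into ALZET osmotic pumps for 3 to 100 pmol/h. Pumps implanted sc in 5 Crl:CD(SD) male rats. Plasma testosterone measured by RIA after 1 or 4 weeks. Values below the 0.04 ng/mL detection limit were treated as 0.04. Count of rats below the limit.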

[2] = Plasma concentration in Sprague-Dawley rat at 1 mg/kg, iv after 5 mins by LC/MS analysis; type: ADME, organism-based
Procedure, shortened: (§2)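 Single intravenous 1 mg/kg bolus to SD rats (n=3 per group). Blood sampled at 5, 10, 15, 30 min and 1, 2, 4, 8, 24 h. Plasma deproteinized with 0.2% formic acid/methanol (1:4, v/v) plus acetonitrile, spun 15,000 rpm for 5 min, supernatant treated with 0.4% aqueous formic acid and spun again, then quantified by LC/MS. Noncompartmental parameters per rat, reported as mean ± SD.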

[3] = MRT in Sprague-Dawley rat plasma at 1 mg/kg, iv by LC/MS analysis; type: ADME, organism-based; procedure, shortened: as §2
[4] = Bioavailability in Sprague-Dawley rat plasma at 1 mg/kg, sc up to 24 hrs by LC/MS analysis; type: ADME, organism-based
Procedure, shortened: (§3)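 Single subcutaneous 1 mg/kg dose to SD rats (n=3 per group). Plasma drawn at 5, 10, 15, 30 min and 1, 2, 4, 8, 24 h. Proteins removed with 0.2% formic acid/methanol (1:4, v/v) plus acetonitrile, centrifuged, supernatant diluted in 0.4% aqueous formic acid, then measured by LC/MS. Noncompartmental analysis per rat, mean ± SD.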

[5] = MRT in Sprague-Dawley rat plasma at 1 mg/kg, sc by LC/MS analysis; type: ADME, organism-based; procedure, shortened: as §3
[6] = Total clearance in Sprague-Dawley rat plasma at 1 mg/kg, iv up to 24 hrs by LC/MS analysis; type: ADME, organism-based; procedure, shortened: as §2
[7] = AUC (0 to 24 hrs) in Sprague-Dawley rat plasma at 1 mg/kg, iv up to 24 hrs by LC/MS analysis; type: ADME, organism-based; parameters: dose 1 mg/kg, time < 24 hr, route intravenous; procedure, shortened: as §2
KiSS-1 receptor [8] = target: KiSS-1 receptor (Rattus norvegicus, UniProt Q924U1); experiment: Agonist activity at rat KISS1R expressed in CHO/dhfr cells assessed as increase in intracellular Ca2+ levels measured for 180 secs by Fluo 3-AM dye based FLIPR assay; type: functional, cell-based
Rattus norvegicus [9] = experiment: Inhibition of testosterone levels in CD(SD) rat assessed as plasma testosterone level <0.04 ng/ml at 0.01 nmol/hr, sc administered continuously for 6 days through alzet osmotic pump measured after 6 days by radio-immunoassay; type: functional, organism-based
KiSS-1 receptor [10] = target: KiSS-1 receptor (Homo sapiens, UniProt Q969F8); experiment: Agonist activity at human KISS1R expressed in CHO/dhfr cells assessed as increase in intracellular Ca2+ levels measured for 180 secs by Fluo 3-AM dye based FLIPR assay; type: functional, cell-based
Procedure, shortened: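 CHO cells expressing human KISS1R; FLIPR recording of ligand-induced [Ca2+]i rise over time. Maximum response taken and expressed as percent of the response to a maximal concentration of metastin(45-54). EC50 = concentration giving half-maximal mobilization, from nonlinear regression of smoothed data. Reported as ratio to the metastin(45-54) EC50.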

[11] = Cmax in Sprague-Dawley rat plasma at 1 mg/kg, sc by LC/MS analysis; type: ADME, organism-based; parameters: dose 1 mg/kg, route subcutaneous; procedure, shortened: as §3
Rattus norvegicus [12] = experiment: Inhibition of testosterone levels in Crl:CD(SD) rat plasma assessed as plasma testosterone level <0.04 ng/ml at 30 pmol/hr, sc administered as continuous dosing through alzet osmotic pump for 1 week by radio-immunoassay; type: functional, organism-based; procedure, shortened: as §1
[13] = Solubility of the compound in water at 20 mg/ml; type: physicochemical; conditions: buffer
[14] = AUC (0 to 24 hrs) in Sprague-Dawley rat plasma at 1 mg/kg, sc by LC/MS analysis; type: ADME, organism-based; parameters: dose 1 mg/kg, time < 24 hr, route subcutaneous; procedure, shortened: as §3
[15] = Volume of distribution in steady state in Sprague-Dawley rat plasma at 1 mg/kg, iv up to 24 hrs by LC/MS analysis; type: ADME, organism-based; conditions: read-out: Vdss; procedure, shortened: as §2
[16] = Tmax in Sprague-Dawley rat plasma at 1 mg/kg, sc by LC/MS analysis; type: ADME, organism-based; procedure, shortened: as §3
Rattus norvegicus [17] = experiment: Inhibition of testosterone levels in CD(SD) rat assessed as plasma testosterone level <0.04 ng/ml at 0.03 nmol/hr, sc administered continuously for 6 days through alzet osmotic pump measured after 6 days by radio-immunoassay; type: functional, organism-based
Rattus norvegicus [18] = experiment: Inhibition of testosterone levels in Crl:CD(SD) rat plasma assessed as plasma testosterone level <0.04 ng/ml at 3 pmol/hr, sc administered as continuous dosing through alzet osmotic pump for 1 week by radio-immunoassay; type: functional, organism-based; procedure, shortened: as §1
[19] = Inhibition of testosterone levels in sc dosed Crl:CD(SD) rat plasma assessed as compound dosing causing plasma testosterone level <0.04 ng/ml in all tested animals administered as continuous dosing through alzet osmotic pump for 1 to 4 weeks by radio-immunoassay; type: functional
Rattus norvegicus [20] = experiment: Inhibition of testosterone levels in Crl:CD(SD) rat plasma assessed as plasma testosterone level <0.04 ng/ml at 30 pmol/hr, sc administered as continuous dosing through alzet osmotic pump for 4 weeks by radio-immunoassay; type: functional, organism-based; procedure, shortened: as §1
[21] = Conformational changes of the compound in distilled water assessed as decrease in beta-sheet content at 0.1 mg/ml by preliminary circular dichroism analysis; parameters: scale not given: the % may be the effect or the level left
[22] = Solubility of the compound in water up to 500 mg/ml; type: physicochemical; conditions: buffer

KiSS-1 receptor (Homo sapiens, UniProt Q969F8), sequence (Q969F8 whole entry): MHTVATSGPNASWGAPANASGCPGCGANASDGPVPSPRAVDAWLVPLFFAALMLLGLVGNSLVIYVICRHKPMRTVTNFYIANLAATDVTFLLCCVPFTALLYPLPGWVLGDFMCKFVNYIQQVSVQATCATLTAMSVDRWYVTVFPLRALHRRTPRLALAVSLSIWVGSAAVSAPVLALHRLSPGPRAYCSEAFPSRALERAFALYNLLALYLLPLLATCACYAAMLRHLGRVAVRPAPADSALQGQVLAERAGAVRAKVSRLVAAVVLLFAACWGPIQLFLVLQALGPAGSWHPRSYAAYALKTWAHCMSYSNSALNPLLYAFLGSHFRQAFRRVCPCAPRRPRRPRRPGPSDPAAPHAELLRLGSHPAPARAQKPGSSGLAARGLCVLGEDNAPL
KiSS-1 receptor (Rattus norvegicus, UniProt Q924U1), sequence (Q924U1 whole entry): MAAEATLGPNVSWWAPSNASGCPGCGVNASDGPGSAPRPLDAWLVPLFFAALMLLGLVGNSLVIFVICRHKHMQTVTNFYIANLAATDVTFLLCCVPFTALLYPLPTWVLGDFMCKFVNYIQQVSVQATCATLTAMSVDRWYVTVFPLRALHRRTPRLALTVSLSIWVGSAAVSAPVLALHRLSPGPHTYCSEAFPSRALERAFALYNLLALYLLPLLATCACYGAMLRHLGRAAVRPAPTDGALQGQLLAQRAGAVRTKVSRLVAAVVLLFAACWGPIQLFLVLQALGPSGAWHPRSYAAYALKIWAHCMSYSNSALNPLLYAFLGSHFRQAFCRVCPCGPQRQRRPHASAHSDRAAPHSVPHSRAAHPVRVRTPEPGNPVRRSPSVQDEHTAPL

| SMILES | inhibition (Rattus norvegicus [1]) | concentration at 5 min [2] | MRT [3] | bioavailability [4] | MRT [5] | clearance [6] | AUC(0-t) at 24 h [7] | EC50 (KiSS-1 receptor [8]) | inhibition (Rattus norvegicus [9]) | EC50 (KiSS-1 receptor [10]) | Cmax [11] | inhibition (Rattus norvegicus [12]) | solubility [13] | AUC(0-t) at 24 h [14] | Vd [15] | Tmax [16] | inhibition (Rattus norvegicus [17]) | other results |
| --- | --- | --- | --- | --- | --- | --- | --- | --- | --- | --- | --- | --- | --- | --- | --- | --- | --- | --- |
| CNC(=N)NCCC[C@H](NC(=O)[C@H](CC(C)C)NC(=O)NNC(=O)[C@H](Cc1cccc(F)c1)NC(=O)[C@@H](NC(=O)[C@H](CC(N)=O)NC(=O)[C@H](CCC(=O)O)NC(=O)[C@@H](Cc1ccc(O)cc1)NC(C)=O)[C@@H](C)O)C(=O)N[C@@H](Cc1c[nH]c2ccccc12)C(N)=O (Ac-[dY]ENT[Phe(3-F)][azaGly]L[Arg(Me)]W-NH2) | Active | 2630 ng/mL | 31.8 min | 94.5% | 65.4 min | 12.8 mL/min/kg | 1330 ng·h/mL | 20 nM | Active | 0.47 nM | 703 ng/mL | Active | Insoluble | 1260 ng·h/mL | 0.406 L/kg | 23.4 min | – | – |
| CNC(=N)NCCC[C@H](NC(=O)[C@H](CC(C)C)NC(=O)NNC(=O)[C@H](Cc1ccccc1)NC(=O)[C@@H](NC(=O)[C@H](CC(N)=O)NC(=O)CNC(=O)[C@@H](Cc1ccc(O)cc1)NC(C)=O)[C@@H](C)O)C(=O)N[C@@H](Cc1c[nH]c2ccccc12)C(N)=O (Ac-[dY]GNTF[azaGly]L[Arg(Me)]W-NH2) | – | – | – | – | – | – | – | 46 nM | – | 5.2 nM | – | – | Soluble | – | – | – | Active | – |
| CNC(=N)NCCC[C@H](NC(=O)[C@H](CC(C)C)NC(=O)NNC(=O)[C@H](Cc1cccc(F)c1)NC(=O)[C@@H](NC(=O)[C@H](CC(N)=O)NC(=O)[C@H](CCCCN)NC(=O)[C@@H](Cc1ccc(O)cc1)NC(C)=O)[C@@H](C)O)C(=O)N[C@@H](Cc1c[nH]c2ccccc12)C(N)=O (Ac-[dY]KNT[Phe(3-F)][azaGly]L[Arg(Me)]W-NH2) | – | – | – | – | – | – | – | 7.1 nM | – | 0.43 nM | – | – | Soluble | – | – | – | – | – |
| CNC(=N)NCCC[C@H](NC(=O)[C@H](CC(C)C)NC(=O)NNC(=O)[C@H](Cc1ccccc1)NC(=O)[C@@H](NC(=O)[C@H](CC(N)=O)NC(=O)C(C)(C)NC(=O)[C@@H](Cc1ccc(O)cc1)NC(C)=O)[C@@H](C)O)C(=O)N[C@@H](Cc1c[nH]c2ccccc12)C(N)=O (Ac-[dY][Aib]NTF[azaGly]L[Arg(Me)]W-NH2) | – | – | – | – | – | – | – | 17 nM | – | 2.4 nM | – | – | Soluble | – | – | – | Active | – |
| CNC(=N)NCCC[C@H](NC(=O)[C@H](CC(C)C)NC(=O)NNC(=O)[C@H](Cc1cccc(F)c1)NC(=O)[C@@H](NC(=O)[C@H](CC(N)=O)NC(=O)[C@@H]1C[C@@H](O)CN1C(=O)[C@@H](Cc1ccc(O)cc1)NC(C)=O)[C@@H](C)O)C(=O)N[C@@H](Cc1c[nH]c2ccccc12)C(N)=O (Ac-[dY][Hyp]NT[Phe(3-F)][azaGly]L[Arg(Me)]W-NH2) | – | – | – | – | – | – | – | 8.5 nM | Active | 0.75 nM | – | – | – | – | – | – | – | – |
| CNC(=N)NCCC[C@H](NC(=O)[C@H](CC(C)C)NC(=O)NNC(=O)[C@H](Cc1ccccc1)NC(=O)[C@@H](NC(=O)[C@H](CC(N)=O)NC(=O)[C@@H]1C[C@@H](O)CN1C(=O)[C@@H](Cc1ccc(O)cc1)NC(C)=O)[C@@H](C)O)C(=O)N[C@@H](Cc1c[nH]c2ccccc12)C(N)=O [TAK-448] | Active | 2850 ng/mL | 37.2 min | 43.9% | 72.6 min | 10.8 mL/min/kg | 1550 ng·h/mL | 36 nM | Active | 5.2 nM | 342 ng/mL | Active | Soluble | 679 ng·h/mL | 0.403 L/kg | 19.8 min | – | inhibition (Rattus norvegicus [18]): Active; MED [19]: 30 pmol/h; inhibition (Rattus norvegicus [20]): Active; Activity [21]: 21.9%; solubility [22]: Soluble |
